Measurements gathered from unrelated publications.
Organism: Pseudomonas aeruginosa
Effect on: microbial growth

`C[C@H]1[C@H](NC(=O)/C(=N\OC(C)(C)C(=O)O)c2csc(N)n2)C(=O)N1S(=O)(=O)O` has an MIC of 4 µg/mL (agar dilution; PAO1).
With `CN(C)[C@@H]1C(O)=C(C(N)=O)C(=O)[C@@]2(O)C(O)=C3C(=O)c4c(O)cnc(Cl)c4C[C@H]3C[C@@H]12.Cl` the MIC was over 32 µg/mL (broth dilution; ATCC27853).
`CC1(C)SC2C(NC(=O)C(NC(=O)C3=C(O)C4CCCN4C3=O)c3ccccc3)C(=O)N2C1C(=O)O` (stereo not shown) has an MIC of 50 µg/mL.
With `O=C(CCCCCCCC[P+](c1ccccc1)(c1ccccc1)c1ccccc1)Nc1ccc(O)c(O)c1.[Br-]` the MIC was over 32 µg/mL (broth dilution; ATCC27853; 18 h).
The MIC of `N=C(N)NN=Cc1ccc(OC/C=C\COc2ccc(C=NNC(=N)N)cc2)cc1` is reported as at most 51 µg/mL (PA14; 16 h).
The MIC of `Fc1ccc(NCc2ccc(Oc3ccccn3)cc2)cc1` is reported as over 12.5 µg/mL.
The MIC of `CC(C)Oc1c(NC(=O)c2ccc(NC(=O)[C@H](CC(N)=O)NC(=O)c3ccc(NC(=O)c4cccc(N)c4)cc3)cc2)ccc(C(=O)Nc2ccc(C(=O)O)cc2)c1O` is reported as over 64 µg/mL (PA14).
The MIC of `CCCCCCC/C=C/C(=O)N1C(=O)/C(=C(\O)C2CCNCC2)C(=O)C1CC(C)C` (stereo not shown) is reported as 25 µg/mL (PA01).
`Cc1ccc2nc(-c3ccc(Cl)cc3)n(Cc3ccccc3Cl)c2c1` has an MIC of 512 µg/mL (broth dilution; ATCC27853).
`CCCCC(=O)N1C(=O)/C(=C(/C)O)C(=O)C1CC(C)C` (stereo not shown) has an MIC of over 200 µg/mL (PA01).
The MIC of `O=C(CCCCCC[P+](c1ccccc1)(c1ccccc1)c1ccccc1)Nc1ccc(O)c(O)c1.[Br-]` is reported as over 32 µg/mL (broth dilution; ATCC27853; 18 h).
`Cc1ccc(C)n1-c1ccc(-c2nnc(-c3ccccc3[N+](=O)[O-])[nH]2)cc1` has an MIC of 250 µg/mL (broth dilution; ATCC10145; 18 h).
For `COc1c(C)c(OC)c2c(c1C)OC(c1ccccc1)CC2=O` (stereo not shown), the MIC was 5000 µg/mL (broth dilution; ATCC27853).
`CN(C)[C@@H]1C(O)=C(C(N)=O)C(=O)[C@@]2(O)C(O)=C3C(=O)c4c(O)cccc4[C@@](C)(O)[C@H]3C[C@@H]12` gave an MIC of 8 µg/mL (ATCC27853).
With `CCCCCCC#Cc1cncc(-c2nnc(SCc3ccc(Cl)cc3)n2C)c1` the MIC was at least 20 µg/mL.
`CO[C@@H](C(N)=O)[C@H](NC(=O)c1ccc(NC(=O)c2ccc(C#N)cc2)cc1)C(=O)Nc1ccc(C(=O)Nc2ccc(C(=O)Nc3ccc(C(=O)O)cc3)c(O)c2OC(C)C)cc1` has an MIC of 0.5 µg/mL (PA14).
`CCn1cc(C(=O)O)c(=O)c2cc(F)c(N3CCNCC3)cc21` gave an MIC of 2 µM (broth dilution; ATCC9027).
`C[C@H]1COc2c(N3CCN(C)CC3)c(F)cc3c(=O)c(C(=O)O)cn1c23` has an MIC of 138 µM (broth dilution; CMCC10104).
For `CCCNc1nc(Cl)c2c(c1O)C(=O)C1=C(O)[C@]3(O)C(=O)C(C(N)=O)=C(O)[C@@H](N(C)C)[C@@H]3C[C@@H]1C2.Cl.Cl.Cl`, the MIC was 32 µg/mL (broth dilution; ATCC27853).
The MIC of `Cc1ccc2nc(-c3ccc([N+](=O)[O-])cc3)n(Cc3ccc(Cl)cc3)c2c1` is reported as 256 µg/mL (broth dilution; ATCC27853).
`CN(C)[C@@H]1C(O)=C(C(N)=O)C(=O)[C@@]2(O)C(O)=C3C(=O)c4c(cc5ccccc5c4O)C[C@H]3C[C@@H]12` gave an MIC of 32 µg/mL (broth dilution; ATCC27853).
With `CC(=O)NCN1N=C(C)C(=NNn2c(-c3ccccc3)nc3ccccc3c2=O)C1=O` the MIC was 59.9 µM (broth dilution; 24 h).
`CCCC(=O)Oc1c(C)c(O)c(C(=O)/C=C/c2ccccc2)c(OC)c1C` gave an MIC of 5000 µg/mL (broth dilution; ATCC27853).
`CC(C)Oc1c(NC(=O)c2ccc(NC(=O)[C@H](CC(N)=O)NC(=O)c3ccc(NC(=O)c4ccc(C(F)(F)F)cc4)cc3)cc2)ccc(C(=O)Nc2ccc(C(=O)O)cc2)c1O` has an MIC of over 64 µg/mL (PA14).
For `Cc1ccc2nc(-c3ccc([N+](=O)[O-])cc3)n(Cc3ccccc3Cl)c2c1`, the MIC was 256 µg/mL (broth dilution; ATCC27853).
`CC(C)Oc1c(NC(=O)c2ccc(NC(=O)[C@H](CC(N)=O)NC(=O)c3ccc(NC(=O)c4ccc([N+](=O)[O-])cc4)cc3)cc2)ccc(C(=O)Nc2ccc(C(=O)O)c(F)c2)c1O` gave an MIC of over 64 µg/mL (PA14).
`CCCCCCC/C=C/C(=O)N1C(=O)/C(=C(/C)O)C(=O)C1CCC(=O)O` (stereo not shown) has an MIC of over 200 µg/mL (PA01).
`CC(C)Oc1c(NC(=O)c2ccc(NC(=O)[C@H](CC(N)=O)NC(=O)c3ccc(NC(=O)c4ccc(C#N)cc4)cc3)cc2)ccc(C(=O)O)c1O` gave an MIC of over 64 µg/mL (PA14).
`CN(C)[C@@H]1C(O)=C(C(N)=O)C(=O)[C@@]2(O)C(O)=C3C(=O)c4c(O)c(NC(=O)CNC(C)(C)C)nc(F)c4C[C@H]3C[C@@H]12.Cl.Cl` gave an MIC of over 32 µg/mL (broth dilution; ATCC27853).
For `COc1cc(C(=O)Nc2ccc(C(=O)N[C@@H](CC(N)=O)C(=O)Nc3ccc(C(=O)Nc4ccc(C(=O)Nc5ccc(C(=O)O)cc5)c(O)c4OC(C)C)cc3)cc2)ccc1C#N`, the MIC was over 64 µg/mL (PA14).
The MIC of `O=c1cc(-c2ccc(O)c(O)c2)oc2cc(O)cc(O)c12` is reported as 256 µg/mL (broth dilution; PAO1).
With `Cc1cc(C#N)ccc1C(=O)Nc1ccc(C(=O)N[C@@H](CC(N)=O)C(=O)Nc2ccc(C(=O)Nc3ccc(C(=O)Nc4ccc(C(=O)O)cc4)c(O)c3OC(C)C)cc2)cc1` the MIC was 8 µg/mL (PA14).
With `Cc1ccc(C)n1-c1ccc(-c2nnc(-c3ccc(Br)cc3)[nH]2)cc1` the MIC was 125 µg/mL (broth dilution; ATCC10145; 18 h).
`CC(C)Oc1c(NC(=O)c2ccc(NC(=O)[C@H](CC(N)=O)NC(=O)c3ccc(NC(=O)Cc4ccc(C#N)cc4)cc3)cc2)ccc(C(=O)Nc2ccc(C(=O)O)cc2)c1O` has an MIC of over 64 µg/mL (PA14).
`CC(C)CC1NC(=O)C(C(=O)NC(C(=O)NC2C(=O)N3C2SC(C)(C)C3C(=O)O)c2ccccc2)=C1O` (stereo not shown) has an MIC of 12.5 µg/mL.
For `Cc1ccc(C)n1-c1ccc(-c2nnc(-c3ccc(O)cc3)[nH]2)cc1`, the MIC was 250 µg/mL (broth dilution; ATCC10145; 18 h).
`CN(C)[C@@H]1C(O)=C(C(N)=O)C(=O)[C@@]2(O)C(O)=C3C(=O)c4c(cc5ccc(CN6CCCCC6)cc5c4O)C[C@H]3C[C@@H]12` has an MIC of 32 µg/mL (broth dilution; ATCC27853).
With `C[C@@H](O)[C@H]1C(=O)N2C(C(=O)O)=C(S[C@@H]3CN[C@H](C(=O)N(C)C)C3)[C@H](C)[C@H]12` the MIC was 1.3 µM.
The MIC of `Fc1ccccc1NCc1ccc(Oc2ccccn2)cc1` is reported as over 25 µg/mL.
`O=C1NN=C(N=Cc2ccccc2)C1=NNn1c(-c2ccccc2)nc2ccccc2c1=O` gave an MIC of 114 µM (broth dilution; 24 h).
`COc1ccc(NCc2ccc(Oc3ccccn3)cc2)cc1` has an MIC of over 25 µg/mL.
`O=C(Nc1ccc2c(c1)OC(F)(F)O2)Nc1ccc(Cl)c(C(F)(F)F)c1` gave an MIC of over 100 µM (DSM19882).
`CN(C)CCCNc1nc(Cl)c2c(c1O)C(=O)C1=C(O)[C@]3(O)C(=O)C(C(N)=O)=C(O)[C@@H](N(C)C)[C@@H]3C[C@@H]1C2.Cl` has an MIC of over 32 µg/mL (broth dilution; ATCC27853).
`CNC(C)C1CCC(N)C(OC2C(N)CC(N)C(OC3OCC(C)(O)C(NC)C3O)C2O)O1` (stereo not shown) gave an MIC of 4 µg/mL (broth dilution; PAO1).
The MIC of `CN(C)[C@@H]1C(O)=C(C(N)=O)C(=O)[C@@]2(O)C(O)=C3C(=O)c4c(cc5ccc(-c6cccnc6)cc5c4O)C[C@H]3C[C@@H]12` is reported as 32 µg/mL (broth dilution; ATCC27853).
`CN(C)[C@@H]1C(O)=C(C(N)=O)C(=O)[C@@]2(O)C(O)=C3C(=O)c4c(O)cnc(-c5ccccc5)c4C[C@H]3C[C@@H]12.Cl.Cl` gave an MIC of over 32 µg/mL (broth dilution; ATCC27853).
The MIC of `CC(C)C1NC(=O)C(C(=O)NC(C(=O)NC2C(=O)N3C2SC(C)(C)C3C(=O)O)c2ccccc2)=C1O` (stereo not shown) is reported as 50 µg/mL.
`COc1c(C)c(OC(=O)c2ccc(C)cc2)c(C)c(O)c1C(=O)/C=C/c1ccccc1` has an MIC of 5000 µg/mL (broth dilution; ATCC27853).
`CN(C)[C@@H]1C(O)=C(C(N)=O)C(=O)[C@@]2(O)C(O)=C3C(=O)c4c(cc5ccc(-c6ccccc6)cc5c4O)C[C@H]3C[C@@H]12` has an MIC of 32 µg/mL (broth dilution; ATCC27853).
